Laboratory results taken from ChEMBL document CHEMBL1153988 (J Med Chem, 2009).
Activity calls are given as the source filed them. No cut-off for these calls is given here.

Tests used:
Rattus norvegicus [1] = experiment: Anticonvulsant activity in albino Sprague-Dawley rat assessed as protection against maximal electroshock-induced seizures at 30 mg/kg, po after 15 mins; assay type: functional, organism-based; set-up: dose 30 mg/kg
How it was run: (§1)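 Adult male Sprague-Dawley albino rats (100-150 g) dosed orally with compound suspended in 0.5% methylcellulose (0.04 mL per 10 g). Maximal electroshock challenge at the stated time. Protection is scored in 25% steps as the fraction of animals protected, with neurotoxicity recorded in parallel.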

Mus musculus [2] = experiment: Anticonvulsant activity in CF1 albino mouse assessed as protection against maximal electroshock-induced seizures at 100 mg/kg, ip after 0.5 hrs; assay type: functional, organism-based; set-up: dose 100 mg/kg
How it was run: (§2)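 Adult male CF no. 1 albino mice (18-25 g). Test compound suspended in 0.5% methylcellulose and given intraperitoneally at 0.01 mL/g body weight. Maximal electroshock challenge at the stated time. Read-out is the number of animals protected over the number tested; neurotoxicity is scored in parallel.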

Rattus norvegicus [3] = experiment: Anticonvulsant activity in albino Sprague-Dawley rat assessed as protection against scMet-induced seizures at 30 mg/kg, po after 30 mins; assay type: functional
How it was run: (§3)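 Male Sprague-Dawley albino rats (100-150 g) were given the compound orally as a suspension in 0.5% methylcellulose. Seizures were induced by subcutaneous pentylenetetrazol, dissolved in 0.9% saline as a 2.82% solution. The read-out was animals protected over animals tested.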

Rattus norvegicus [4] = experiment: Anticonvulsant activity in albino Sprague-Dawley rat assessed as protection against maximal electroshock-induced seizures at 30 mg/kg, po after 2 hrs; assay type: functional, organism-based; set-up: dose 30 mg/kg; how it was run: as §1
Mus musculus [5] = experiment: Neurotoxicity in CF1 albino mouse at 100 mg/kg, ip after 4 hrs; assay type: toxicity, organism-based; set-up: dose 100 mg/kg, route intraperitoneal; conditions: in vivo
How it was run: (§4)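 Male CF no. 1 albino mice (18-25 g) received a single ip dose as a suspension in 0.5% methylcellulose. The read-out was the number of animals showing neurotoxicity (minimal motor impairment) over the number tested.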

Mus musculus [6] = experiment: Anticonvulsant activity in CF1 albino mouse assessed as protection against scMet-induced seizures at 100 mg/kg, ip after 0.5 hrs; assay type: functional, organism-based; set-up: dose 100 mg/kg
How it was run: (§5)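 Adult male CF no. 1 albino mice (18-25 g) dosed intraperitoneally with compound suspended in 0.5% methylcellulose (0.01 mL/g). Convulsant challenge given subcutaneously as a 0.85% pentylenetetrazol solution in 0.9% saline. Read-out is animals protected over animals tested, with neurotoxicity scored in parallel.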

Mus musculus [7] = experiment: Anticonvulsant activity in CF1 albino mouse assessed as protection against scMet-induced seizures at 300 mg/kg, ip after 0.5 hrs; assay type: functional, organism-based; set-up: dose 300 mg/kg; how it was run: as §5
Mus musculus [8] = experiment: Anticonvulsant activity in CF1 albino mouse assessed as protection against scMet-induced seizures at 300 mg/kg, ip after 4 hrs; assay type: functional, organism-based; set-up: dose 300 mg/kg; how it was run: as §5
Mus musculus [9] = experiment: Anticonvulsant activity in CF1 albino mouse assessed as protection against maximal electroshock-induced seizures at 30 mg/kg, ip after 4 hrs; assay type: functional, organism-based; set-up: dose 30 mg/kg; how it was run: as §2
Mus musculus [10] = experiment: Anticonvulsant activity in CF1 albino mouse assessed as protection against scMet-induced seizures at 30 mg/kg, ip after 4 hrs; assay type: functional, organism-based; set-up: dose 30 mg/kg; how it was run: as §5
Rattus norvegicus [11] = experiment: Anticonvulsant activity in albino Sprague-Dawley rat assessed as protection against maximal electroshock-induced seizures at 30 mg/kg, po after 1 hr; assay type: functional, organism-based; set-up: dose 30 mg/kg; how it was run: as §1
Rattus norvegicus [12] = experiment: Anticonvulsant activity in albino Sprague-Dawley rat assessed as protection against maximal electroshock-induced seizures at 30 mg/kg, po after 30 mins; assay type: functional, organism-based; set-up: dose 30 mg/kg; how it was run: as §1
Rattus norvegicus [13] = experiment: Anticonvulsant activity in albino Sprague-Dawley rat assessed as protection against scMet-induced seizures at 30 mg/kg, po after 15 mins; assay type: functional; how it was run: as §3
Rattus norvegicus [14] = experiment: Anticonvulsant activity in albino Sprague-Dawley rat assessed as protection against maximal electroshock-induced seizures at 30 mg/kg, po after 4 hrs; assay type: functional, organism-based; set-up: dose 30 mg/kg; how it was run: as §1
Mus musculus [15] = experiment: Anticonvulsant activity in CF1 albino mouse assessed as protection against maximal electroshock-induced seizures at 300 mg/kg, ip after 4 hrs; assay type: functional, organism-based; set-up: dose 300 mg/kg; how it was run: as §2
Mus musculus [16] = experiment: Neurotoxicity in CF1 albino mouse at 300 mg/kg, ip after 4 hrs; assay type: toxicity, organism-based; set-up: dose 300 mg/kg, route intraperitoneal; conditions: in vivo; how it was run: as §4
Mus musculus [17] = experiment: Neurotoxicity in CF1 albino mouse at 30 mg/kg, ip after 0.5 hrs; assay type: toxicity, organism-based; set-up: dose 30 mg/kg, route intraperitoneal; conditions: in vivo; how it was run: as §4
Mus musculus [18] = experiment: Neurotoxicity in CF1 albino mouse at 300 mg/kg, ip after 0.5 hrs; assay type: toxicity, organism-based; set-up: dose 300 mg/kg, route intraperitoneal; conditions: in vivo; how it was run: as §4
Mus musculus [19] = experiment: Anticonvulsant activity in CF1 albino mouse assessed as protection against maximal electroshock-induced seizures at 30 mg/kg, ip after 0.5 hrs; assay type: functional, organism-based; set-up: dose 30 mg/kg; how it was run: as §2
Mus musculus [20] = experiment: Anticonvulsant activity in CF1 albino mouse assessed as protection against maximal electroshock-induced seizures at 300 mg/kg, ip after 0.5 hrs; assay type: functional, organism-based; set-up: dose 300 mg/kg; how it was run: as §2
Mus musculus [21] = experiment: Anticonvulsant activity in CF1 albino mouse assessed as protection against scMet-induced seizures at 30 mg/kg, ip after 0.5 hrs; assay type: functional, organism-based; set-up: dose 30 mg/kg; how it was run: as §5
Rattus norvegicus [22] = experiment: Anticonvulsant activity in albino Sprague-Dawley rat assessed as protection against scMet-induced seizures at 30 mg/kg, po after 2 hrs; assay type: functional; how it was run: as §3
Rattus norvegicus [23] = experiment: Anticonvulsant activity in albino Sprague-Dawley rat assessed as protection against scMet-induced seizures at 30 mg/kg, po after 4 hrs; assay type: functional, organism-based; set-up: dose 30 mg/kg; how it was run: as §3
Rattus norvegicus [24] = experiment: Anticonvulsant activity in albino Sprague-Dawley rat assessed as protection against scMet-induced seizures at 30 mg/kg, po after 1 hr; assay type: functional
How it was run: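 Oral dosing of male Sprague-Dawley rats (100-150 g) with compound in 0.5% methylcellulose. Convulsant challenge given subcutaneously as a 2.82% pentylenetetrazol solution in 0.9% saline. Groups of about 8 rats per dose. For quantitation, doses spanning 0% to 100% protection were fitted by probit analysis to give ED50 with 95% confidence interval.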

Mus musculus [25] = experiment: Neurotoxicity in CF1 albino mouse at 100 mg/kg, ip after 0.5 hrs; assay type: toxicity, organism-based; set-up: dose 100 mg/kg, route intraperitoneal; conditions: in vivo; how it was run: as §4
Mus musculus [26] = experiment: Neurotoxicity in CF1 albino mouse at 30 mg/kg, ip after 4 hrs; assay type: toxicity, organism-based; set-up: dose 30 mg/kg, route intraperitoneal; conditions: in vivo; how it was run: as §4
Mus musculus [27] = experiment: Anticonvulsant activity in CF1 albino mouse assessed as protection against maximal electroshock-induced seizures at 100 mg/kg, ip after 4 hrs; assay type: functional, organism-based; set-up: dose 100 mg/kg; how it was run: as §2
Rattus norvegicus [28] = experiment: Anticonvulsant activity in albino Sprague-Dawley rat assessed as protection against maximal electroshock-induced seizures at 75 mg/kg, po after 4 hrs; assay type: functional; how it was run: as §1
Rattus norvegicus [29] = experiment: Anticonvulsant activity in albino Sprague-Dawley rat assessed as protection against maximal electroshock-induced seizures at 75 mg/kg, po after 15 mins; assay type: functional; how it was run: as §1
Mus musculus [30] = experiment: Anticonvulsant activity in CF1 albino mouse assessed as protection against scMet-induced seizures at 100 mg/kg, ip after 4 hrs; assay type: functional, organism-based; set-up: dose 100 mg/kg; how it was run: as §5
Rattus norvegicus [31] = experiment: Anticonvulsant activity in albino Sprague-Dawley rat assessed as protection against scMet-induced seizures at 75 mg/kg, po after 30 mins; assay type: functional, organism-based; set-up: dose 75 mg/kg; how it was run: as §3
Rattus norvegicus [32] = experiment: Neurotoxicity in albino Sprague-Dawley rat assessed as animal exhibiting toxicity at 75 mg/kg, po; assay type: organism-based; set-up: dose 75 mg/kg, route oral; conditions: in vivo
How it was run: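 Neurotoxicity was scored in male Sprague-Dawley albino rats (100-150 g) dosed orally with a suspension in 0.5% methylcellulose. The read-out was the fraction of animals showing neurotoxicity (minimal motor impairment).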

Rattus norvegicus [33] = experiment: Anticonvulsant activity in albino Sprague-Dawley rat assessed as protection against scMet-induced seizures at 75 mg/kg, po after 4 hrs; assay type: functional, organism-based; set-up: dose 75 mg/kg; how it was run: as §3
Rattus norvegicus [34] = experiment: Anticonvulsant activity in albino Sprague-Dawley rat assessed as protection against scMet-induced seizures at 75 mg/kg, po after 15 mins; assay type: functional, organism-based; set-up: dose 75 mg/kg; how it was run: as §3
Rattus norvegicus [35] = experiment: Anticonvulsant activity in albino Sprague-Dawley rat assessed as protection against scMet-induced seizures at 75 mg/kg, po after 1 hr; assay type: functional, organism-based; set-up: dose 75 mg/kg; how it was run: as §3
Rattus norvegicus [36] = experiment: Anticonvulsant activity in albino Sprague-Dawley rat assessed as protection against scMet-induced seizures at 75 mg/kg, po after 2 hrs; assay type: functional; how it was run: as §3
Rattus norvegicus [37] = experiment: Anticonvulsant activity in albino Sprague-Dawley rat assessed as protection against maximal electroshock-induced seizures at 75 mg/kg, po after 2 hrs; assay type: functional, organism-based; set-up: dose 75 mg/kg; how it was run: as §1
Rattus norvegicus [38] = experiment: Anticonvulsant activity in albino Sprague-Dawley rat assessed as protection against maximal electroshock-induced seizures at 75 mg/kg, po after 1 hr; assay type: functional, organism-based; set-up: dose 75 mg/kg; how it was run: as §1
Rattus norvegicus [39] = experiment: Anticonvulsant activity in albino Sprague-Dawley rat assessed as protection against maximal electroshock-induced seizures at 75 mg/kg, po after 30 mins; assay type: functional; how it was run: as §1

In the case of `CC1(C)C(C)(C)C1(F)C(=O)NC(N)=O`, the Activity (Rattus norvegicus [1]) was “inactive”, the Activity (Mus musculus [2]) was “Non-toxic” and the Activity (Rattus norvegicus [3]) was 25%. For the same compound, the Activity (Rattus norvegicus [4]) was “inactive”, the Activity (Mus musculus [5]) was “Non-toxic” and the Activity (Mus musculus [6]) was “Non-toxic”. For the same compound, the Activity (Mus musculus [7]) was “Non-toxic”, the Activity (Mus musculus [8]) was “Non-toxic” and the Activity (Mus musculus [9]) was “Non-toxic”. For the same compound, the Activity (Mus musculus [10]) was “Non-toxic”, the Activity (Rattus norvegicus [11]) was “inactive” and the Activity (Rattus norvegicus [12]) was “inactive”. The Activity (Rattus norvegicus [13]) was 25%, the Activity (Rattus norvegicus [14]) was “inactive” and the Activity (Mus musculus [15]) was “Non-toxic”. For the same compound, the Activity (Mus musculus [16]) was “Non-toxic”, the Activity (Mus musculus [17]) was “Non-toxic” and the Activity (Mus musculus [18]) was “Non-toxic”. The Activity (Mus musculus [19]) was “Non-toxic”, the Activity (Mus musculus [20]) was “Non-toxic” and the Activity (Mus musculus [21]) was “Non-toxic”. The Activity (Rattus norvegicus [22]) was 50%, the Activity (Rattus norvegicus [23]) was “inactive” and the Activity (Rattus norvegicus [24]) was 25%. For the same compound, the Activity (Mus musculus [25]) was “Non-toxic”, the Activity (Mus musculus [26]) was “Non-toxic” and the Activity (Mus musculus [27]) was “Non-toxic”.

With `CC1(C)C(C)(C)C1(Cl)C(=O)O` the Activity (Mus musculus [2]) was “Non-toxic”, the Activity (Mus musculus [6]) was “Non-toxic” and the Activity (Mus musculus [7]) was “Non-toxic”. The Activity (Rattus norvegicus [28]) was 25%, the Activity (Rattus norvegicus [29]) was 25% and the Activity (Mus musculus [8]) was “Non-toxic”. The Activity (Mus musculus [9]) was “Non-toxic”, the Activity (Mus musculus [10]) was “Non-toxic” and the Activity (Mus musculus [30]) was “Non-toxic”. The Activity (Rattus norvegicus [31]) was “inactive”, the Activity (Rattus norvegicus [32]) was “Not Active” and the Activity (Mus musculus [15]) was “Non-toxic”. The Activity (Rattus norvegicus [33]) was “inactive”, the Activity (Mus musculus [16]) was “Non-toxic” and the Activity (Rattus norvegicus [34]) was “inactive”. For the same compound, the Activity (Mus musculus [17]) was “Non-toxic”, the Activity (Rattus norvegicus [35]) was “inactive” and the Activity (Mus musculus [19]) was “Non-toxic”. For the same compound, the Activity (Rattus norvegicus [36]) was 25%, the Activity (Mus musculus [20]) was “Non-toxic” and the Activity (Mus musculus [21]) was “Non-toxic”. The Activity (Rattus norvegicus [37]) was “inactive”, the Activity (Rattus norvegicus [38]) was “inactive” and the Activity (Rattus norvegicus [39]) was 25%. The Activity (Mus musculus [26]) was “Non-toxic” and the Activity (Mus musculus [27]) was “Non-toxic”.
